Calls of active or inactive are those of the source. No cut-off for these calls is given here.
Tests used:
Assay type in all cases: protein assay
[1] = target: T1, Adenylate cyclase (Rattus norvegicus) (UniProt D4A3N4+P26770+Q04400+P26769+Q03343+P40146+Q8CFM9+P21932); experiment: Inhibition of dopamine sensitive adenylate cyclase at 100 uM
[2] = target: T1, Adenylate cyclase (Rattus norvegicus); experiment: Inhibition of dopamine sensitive adenylate cyclase at 10 uM
[3] = target: T1, Adenylate cyclase (Rattus norvegicus); experiment: Inhibition of dopamine sensitive adenylate cyclase at 1 uM; […]
[4] = target: T1, Adenylate cyclase (Rattus norvegicus); experiment: Inhibition of dopamine sensitive adenylate cyclase at 30 uM
[5] = target: T1, Adenylate cyclase (Rattus norvegicus); experiment: Inhibition of dopamine sensitive adenylate cyclase at 0.01 uM
Method in brief: (§1)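 Rat retinas homogenized in 150 vol/wt 2.0 mM Tris-HCl pH 7.4 with 2 mM EDTA. Incubated 20 min, 30 °C. Stopped with SDS/ATP/cyclic AMP containing [3H]cyclic AMP, then heated 85 °C, 2 min.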

[6] = target: T1, Adenylate cyclase (Rattus norvegicus); experiment: Inhibition of dopamine sensitive adenylate cyclase at 1 uM; method in brief: as §1
[7] = target: T1, Adenylate cyclase (Rattus norvegicus); experiment: Inhibition of dopamine sensitive adenylate cyclase at 0.1 uM; method in brief: as §1
[8] = target: T1, Adenylate cyclase (Rattus norvegicus); experiment: Inhibition of dopamine sensitive adenylate cyclase at 10 uM; No inhibition
[9] = target: T1, Adenylate cyclase (Rattus norvegicus); experiment: Inhibition of dopamine sensitive adenylate cyclase at 100 uM; No inhibition

CN1Cc2ccccc2C(c2ccc(Cl)c(O)c2)C1 (stereo unspecified)
inhibition [1]: 57.9%
inhibition [2]: 21%
inhibition [3]: inactive
inhibition [4]: 45.1%

CN1CCc2cc(Cl)c(O)cc2[C@@H](c2ccccc2)C1
inhibition [5]: 23.2%
inhibition [6]: 74.3%
inhibition [7]: 59.9%

Oc1cc(C2CNCc3ccccc32)ccc1Cl (stereo unspecified)
inhibition [1]: 26.3%
inhibition [2]: 8.9%
inhibition [3]: inactive

Oc1cccc(C2CNCc3ccccc32)c1 (stereo unspecified)
inhibition [1]: 22.9%
inhibition [2]: 8.8%
inhibition [3]: inactive

Oc1ccc(C2CNCc3ccccc32)cc1Cl (stereo unspecified)
inhibition [8]: inactive
inhibition [9]: inactive
inhibition [3]: inactive

Source: ChEMBL document CHEMBL1123939, “Evaluation of isomeric 4-(chlorohydroxyphenyl)-1,2,3,4-tetrahydroisoquinolines as dopamine D-1 antagonists” (J Med Chem, 1987)
